This passage reports IC50 and IC20 results from paper PMC5609789 (Drug Design, Development and Therapy, 2017).

For orientation: IC50 means the concentration needed to halve the response being measured.

What all share (format): cell-based
The test system of assay [1] is MCF-7 breast cancer cells. Kind of assay: MTT cell viability assay, MCF-7. The conditions noted are these: Homo sapiens, MCF7, 24 h, read-out: IC50, Breast adenocarcinoma (MCF-7). In a few lines: (§1)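 Cells grown in RPMI 1640 with 10% FBS, penicillin and streptomycin at 37°C, 5% CO2. DMSO stocks were 10.0 mM. Seeded in triplicate at 1.0×10^4 cells/well; after 24 h, dosed 5.0–50.0 μM for 24 h. MTT (5.0 mg/mL) was added for 2 h at 37°C in the dark, formazan dissolved in DMSO, A579 read against 650 nm. IC50 reported as mean ± SEM, n=3. Not assigned if viability stayed above 50% at 50 μM.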

Assay [2] concerns PC-3 prostate cancer cells. Kind of assay: MTT cell viability assay, PC-3. The conditions noted are these: Homo sapiens, 24 h, read-out: IC50, Prostate carcinoma (PC-3). In a few lines:
as §1
On the technique in general: Tetrazolium dyes change colour on reduction, which living cells bring about.

Assay [3] deals with MDA-MB-231 breast cancer cells. Kind of assay: MTT cell viability assay, MDA-MB-231. Particulars: Homo sapiens; for IC20: MDA-MB-231, read-out: IC20 (20% inhibitory concentration) on MDA-MB-231 cell line. The essentials: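 MDA-MB-231 cells (ATCC) grown in RPMI 1640 with 10% FBS, penicillin/streptomycin, 37°C, 5% CO2. Seeded in triplicate at 1.0×10^4 cells/well, then after 24 h exposed to 5.0–50.0 μM test compound (10.0 mM DMSO stock) for 24 h. MTT (5.0 mg/mL) was added for 2 h at 37°C in the dark, formazan dissolved in DMSO, and absorbance read at 579 nm (reference 650 nm). Mean ± SEM, n=3.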

Assay [4] deals with HepG2 liver cancer cells. Kind of assay: MTT cell viability assay, HepG2. Particulars: Homo sapiens, HepG2, 24 h, read-out: IC50, Hepatocyte carcinoma (HepG2). In a few lines:
(§2)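 Cultured in DMEM with 10% FBS, penicillin/streptomycin, 37°C, 5% CO2. Cells plated in triplicate at 1.0×10^4/well. After 24 h, test compound was added at 5.0–50.0 μM (from 10.0 mM DMSO stocks) for 24 h. MTT reduction ran 2 h at 37°C in the dark, formazan was dissolved in DMSO, absorbance 579 nm (reference 650 nm). IC50 given as mean ± SEM (n=3), not assigned when viability remained >50% at 50 μM.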

The subject of assay [5] is human mammary epithelial cells (HMECs). Kind of assay: MTT cell viability assay, HMEC normal control. Particulars: 24 h, read-out: IC50, HMECs (normal cells). In a few lines: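 Normal human mammary epithelial cells kept in mammary epithelial growth medium at 37°C, 5% CO2. Test compound was applied for 24 h over 5.0–50.0 μM (10.0 mM DMSO stocks), and viability was measured by MTT: 2 h in the dark at 37°C, DMSO solubilisation, read at 579/650 nm. Mean ± SEM of n=3; no IC50 assigned if viability stayed above 50% at 50 μM.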

The test system of assay [6] is EJ-28 urinary bladder cancer cells. Kind of assay: MTT cell viability assay, EJ-28. The conditions noted are these: Homo sapiens, EJ-28, 24 h, read-out: IC50, Bladder carcinoma (EJ-28). In a few lines:
as §1

The test system of assay [7] is RT-112 urinary bladder cancer cells. Briefly: MTT cell viability assay, RT-112. The conditions noted are these: Homo sapiens, RT-112, 24 h, read-out: IC50, Bladder carcinoma (RT-112). In a few lines:
as §1

For assay [8], the system named is HSC-4 oral squamous cancer cells. Kind of assay: MTT cell viability assay, HSC-4. Particulars: Homo sapiens, HSC-4, 24 h, read-out: IC50, Oral squamous carcinoma (HSC-4). In a few lines: as §2

With `C=CCc1cc(OC)c(O)c(OC)c1` [compound 2, 4-Allyl-2,6-dimethoxyphenol], the concentration for half-maximal inhibition (IC50) in assay [1], in assay [2], in assay [4], in assay [5], in assay [6] and in assay [7] was greater than 50 µM in each case. In addition, the IC50 in assay [8] was greater than 50 µM. For the same molecule, the IC20 in assay [3] is 48 µM.
Regarding `C=CCc1ccc(OC)cc1` [compound 5, 4-allyl anisole], the IC50 in assay [1] is greater than 50 µM; in assay [2], greater than 50 µM; in assay [3] (MDA-MB-231, 24 h, read-out: IC50, Breast adenocarcinoma (MDA-MB-231)), greater than 50 µM; in assay [4], greater than 50 µM; in assay [5], greater than 50 µM; in assay [6] it was greater than 50 µM. Further, the IC50 in assay [7] and in assay [8] was greater than 50 µM throughout. For the same molecule, the IC20 in assay [3] was 32 µM.
